Measurements reported in ChEMBL document CHEMBL1121556, “Structure-activity relationships in a series of newly synthesized 1-amino-substituted ellipticine derivatives” (J Med Chem, 1980).
Starred links: 1 amine or outer side, 2 acyl side, 3 side chain; linkers in the order of their positions; H or OH if unused. Positions of bridges follow the written chain, without caps; N, C: chain ends. Non-standard residues stand in square brackets, D forms with d. Residues, ends and D or L forms follow the SMILES beside them. Chains are numbered I, II in the order given. Actinocin(1to9) = Cc1c2oc3c(C)ccc(C(=O)[*:2])c3nc-2c(C(=O)[*:1])c(N)c1=O; NMeV = CN[C@H](C(=O)O)C(C)C; Sar = CNCC(=O)O

Key:
[1] = system: Friend leukemia cells (Mus musculus); test: In vitro concentration required for growth inhibition of murine Friend leukemia cell; conditions: read-out: ID50 (the source's name)
Nucleic Acid [2] = test: B app constant towards DNA; format: nucleic-acid assay; conditions: Bos taurus
Summary of the method: (§1)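 Association constants for DNA binding were derived from absorption changes of calf thymus DNA at 6 × 10^-7 M, expressed as mononucleotide concentration. The buffer was 50 mM Tris-HCl, pH 7.4, with 0.1 M NaCl.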

Mus musculus [3] = test: In vivo evaluation for the antitumor activity on L1210 leukemia cells at the dose 15 mg/kg administered intraperitoneally; format: functional; conditions: route intraperitoneal
Mus musculus [4] = test: In vivo evaluation for the antitumor activity on L1210 leukemia cells at the dose 15 mg/kg administered intraperitoneally 1 day after 10 e5 L1210 leukemia cells and increase in life span;(P<0.01).; format: functional; conditions: L1210, ip, 24 h, route intraperitoneal
Mus musculus [5] = test: In vivo antitumor activity on L1210 leukemia cells at the dose 15 mg/kg administered intraperitoneally 1 day after 10 e5 L1210 leukemia cells and range of deaths; format: functional; conditions: route intraperitoneal
Mus musculus [6] = test: In vivo acute toxicity (nonlethal dose) against mice by intraperitoneal administration; format: organism-based; conditions: ip
Summary of the method: (§2)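 Mice (ICFW, C3H or B6D2 F1; 6-8 weeks; 22-24 g) in five groups of six. Drug dissolved in acidified saline (equimolar acetic acid) and given as a single ip or iv dose of 2, 5, 10, 25 or 50 mg/kg. Mortality observed over 30 days to set the lethal dose (LD100) and the highest nonlethal dose (LD0).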

Mus musculus [7] = test: In vivo acute toxicity (lethal dose) against mice by intraperitoneal administration; format: organism-based; conditions: ip
Summary of the method: as §2

Nucleic Acid [8] = test: Apparent association constant towards DNA at concentration of 1E-7/M; format: nucleic-acid assay; conditions: Bos taurus
Summary of the method: as §1

Nucleic Acid [9] = test: Apparent association constant towards DNA at concentration of 10e-7/M.; format: nucleic-acid assay; conditions: Bos taurus
Summary of the method: as §1

Mus musculus [10] = test: In vivo antitumor activity on L1210 leukemia cells at the dose 2.5 mg/kg administered intraperitoneally 1 day after 10 e5 L1210 leukemia cells and range of deaths; format: functional; conditions: route intraperitoneal
Mus musculus [11] = test: In vivo evaluation of antitumor activity on L1210 leukemia cells at the dose 2.5 mg/kg administered intraperitoneally 1 day after 10 e5 L1210 leukemia cells and increase in life span; format: functional; conditions: L1210, ip, 24 h, route intraperitoneal
Mus musculus [12] = test: In vivo leukemia cells at the dose 2.5 mg/kg administered intraperitoneally 1 day after 10 e5 L1210 leukemia cells and Mean survival time; format: functional; conditions: route intraperitoneal
Mus musculus [13] = test: In vivo acute toxicity (lethal dose) against mice by intravenous administration; format: organism-based
Summary of the method: as §2

Mus musculus [14] = test: In vivo evaluation of antitumor activity on L1210 leukemia cells at the dose 5 mg/kg administered intraperitoneally 1 day after 10 e5 L1210 leukemia cells and Mean survival time; conditions: route intraperitoneal
Nucleic Acid [15] = test: (§3) Apparent association constant towards DNA at concentration of 10e-7/M; format: nucleic-acid assay; conditions: Bos taurus
Summary of the method: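 Apparent association constant from absorption changes of 6 × 10^-7 M calf thymus DNA (as mononucleotide concentration) in 50 mM Tris-HCl, pH 7.4, 0.1 M NaCl.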

Mus musculus [16] = test: In vivo acute toxicity (nonlethal dose) against mice by intravenous administration; format: organism-based
Summary of the method: as §2

Mus musculus [17] = test: In Vivo antitumor activity on grafted tumor friend cells at the dose 5 mg/kg and decrease in intravenous 10 e 6 cells and median survival time was determined; format: functional
Summary of the method: (§4)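 Friend tumor cells, 10^6, injected iv into syngeneic mice. Mice randomized in groups of 16. Drug dissolved in acidified saline (equimolar acetic acid) and given as a single iv dose 3 days after inoculation. Median survival time recorded. %ILS = (treated median survival − control median survival)/control median survival × 100.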

Mus musculus [18] = test: In vivo evaluation of antitumor activity on L1210 leukemia cells at the dose 15 mg/kg administered intraperitoneally 1 day after 10 e5 L1210 leukemia cells and increase in life span;(P<0.001); format: functional; conditions: L1210, ip, 24 h, route intraperitoneal
Mus musculus [19] = test: In Vivo evaluation for the antitumor activity on grafted tumor friend cells at the dose 20 mg/kg and Increase in the life span was determined; format: functional
Summary of the method: as §4

Nucleic Acid [20] = test: Apparent association constant towards DNA at concentration of 10 E-7/M; format: nucleic-acid assay; conditions: Bos taurus
Summary of the method: as §1

Mus musculus [21] = test: In Vivo antitumor activity on grafted tumor friend cells at the dose 5 mg/kg and decrease in intravenous 10 e 6 cells and median survival time; format: functional
Summary of the method: as §4

Nucleic Acid [22] = test: as §3; format: nucleic-acid assay; conditions: Bos taurus; remark: listed apart in the source
Summary of the method: as §1

Mus musculus [23] = test: In vivo evaluation of antitumor activity on L1210 leukemia cells at the dose 5 mg/kg administered intraperitoneally 1 day after 10 e5 L1210 leukemia cells and Mean survival time; format: functional; conditions: route intraperitoneal
Mus musculus [24] = test: In vivo evaluation of antitumor activity on L1210 leukemia cells at the dose 5 mg/kg administered intraperitoneally 1 day after 10 e5 L1210 leukemia cells and increase in life span;; format: functional; conditions: L1210, ip, 24 h, route intraperitoneal
Mus musculus [25] = test: In Vivo evaluation for the antitumor activity on grafted tumor friend cells at the dose 5 mg/kg and Increase in the life span; format: functional
Summary of the method: as §4

Mus musculus [26] = test: In vivo antitumor activity on L1210 leukemia cells at the dose 5 mg/kg administered intraperitoneally 1 day after 10 e5 L1210 leukemia cells and range of deaths; format: functional; conditions: route intraperitoneal
Mus musculus [27] = test: In vivo evaluation of antitumor activity on L1210 leukemia cells at the dose 10 mg/kg administered intraperitoneally 1 day after 10 e5 L1210 leukemia cells and Mean survival time; format: functional; conditions: route intraperitoneal
Mus musculus [28] = test: In vivo evaluation of antitumor activity on L1210 leukemia cells at the dose 10 mg/kg administered intraperitoneally 1 day after 10 e5 L1210 leukemia cells and increase in life span; format: functional; conditions: L1210, ip, 24 h, route intraperitoneal
Mus musculus [29] = test: In vivo antitumor activity on L1210 leukemia cells at the dose 10 mg/kg administered intraperitoneally 1 day after 10 e5 L1210 leukemia cells and range of deaths; format: functional; conditions: route intraperitoneal

Structure (SMILES) | IC50 [1] [nM] | Bapp (Nucleic Acid [2]) | LD0 (Mus musculus [6]) [mg/kg] | LD100 (Mus musculus [7]) [mg/kg] | also measured
CCN(CC)CCCNc1nccc2c(C)c3[nH]c4ccc(OC)cc4c3cc12 | 5000 | 0.1 | 15 | 30 | MST (Mus musculus [3]): 14.3 days; ILS at 15 mg/kg (Mus musculus [4]): 24.6%; Range of deaths (Mus musculus [5]): 19 days; K app (Nucleic Acid [8]): 3.15e+07 M⁻¹
Cc1c2ccnc(NCCN(C)C)c2cc2c1[nH]c1ccc(O)cc12 | 30 | – | 2.5 | 5 | Range of deaths (Mus musculus [10]): 20 days; ILS at 2.5 mg/kg (Mus musculus [11]): 26%; MST (Mus musculus [12]): 16 days
CCN(CC)CCCNc1nccc2c(C)c3[nH]c4ccc(O)cc4c3cc12 | 20 | 0.11 | 5 | 15 | LD100 (Mus musculus [13]): 15 mg/kg; MST (Mus musculus [14]): 16 days; Range of deaths (Mus musculus [5]): 18 days; K app (Nucleic Acid [15]): 3.7e+07 M⁻¹; LD0 (Mus musculus [16]): 5 mg/kg; MST (Mus musculus [17]): 11 days; ILS at 15 mg/kg (Mus musculus [18]): 49.5%; ILS at 20 mg/kg (Mus musculus [19]): 29.4%
COc1ccc2[nH]c3c(C)c4ccnc(NCCN)c4cc3c2c1 | 100 | 0.135 | 5 | 10 | MST (Mus musculus [21]): 10.1 days; K app (Nucleic Acid [22]): 3.3e+07 M⁻¹; MST (Mus musculus [23]): 13.8 days; ILS at 5 mg/kg (Mus musculus [24]): 8.7%; ILS at 5 mg/kg (Mus musculus [25]): 18.8%; Range of deaths (Mus musculus [26]): 20 days
COc1ccc2[nH]c3c(C)c4ccnc(NCCCN5CCN(CCCN)CC5)c4cc3c2c1 | 200 | – | 25 | 50 | LD100 (Mus musculus [13]): 2.5 mg/kg; LD0 (Mus musculus [16]): < 1 mg/kg
COc1ccc2[nH]c3c(C)c4ccnc(NCCCN)c4c(C)c3c2c1 | 100 | – | 10 | 20 | MST (Mus musculus [27]): 12.2 days; ILS at 10 mg/kg (Mus musculus [28]): 14%; Range of deaths (Mus musculus [29]): 14 days
Cc1c2oc3c(C)ccc(C(=O)N[C@@H]4C(=O)N[C@H](C(C)C)C(=O)N5CCC[C@H]5C(=O)N(C)CC(=O)N(C)[C@@H](C(C)C)C(=O)O[C@@H]4C)c3nc-2c(C(=O)N[C@@H]2C(=O)N[C@H](C(C)C)C(=O)N3CCC[C@H]3C(=O)N(C)CC(=O)N(C)[C@@H](C(C)C)C(=O)O[C@@H]2C)c(N)c1=O [DACTINOMYCIN] (I: T[dV]P[Sar][NMeV] / II: T[dV]P[Sar][NMeV]; ester I:1-I:C, II:1-II:C; linker I:N-II:N via Actinocin(1to9)) | 1 | – | – | – | –

Continued, in another order:

IC50 [1] [nM] | Structure (SMILES) | Bapp (Nucleic Acid [2]) | LD0 (Mus musculus [6]) [mg/kg] | LD100 (Mus musculus [7]) [mg/kg] | also measured
800 | COc1ccc2[nH]c3c(C)c4ccnc(NCCCCCCN)c4cc3c2c1 | 0.11 | – | – | K app (Nucleic Acid [9]): 3.5e+07 M⁻¹
200 | COc1ccc2[nH]c3c(C)c4ccnc(NCCCN)c4cc3c2c1 | 0.07 | – | – | K app (Nucleic Acid [20]): 3.05e+07 M⁻¹
30000 | COc1ccc2[nH]c3c(C)c4ccnc(N5CCCCC5)c4cc3c2c1 | – | – | – | –
5000 | COc1ccc2[nH]c3c(C)c4cc[n+](C)c(Nc5ccccc5)c4cc3c2c1 | – | – | – | –
300 | Cc1c2cc[n+](C)cc2c(C)c2c1[nH]c1ccc(O)cc12 [ELLIPTINIUM] | – | – | – | –
> 100000 | COc1ccc2[nH]c3c(C)c4cc[n+](C)c(N(C)C)c4cc3c2c1 | – | – | – | –
1000 | CCN(CC)CCCNc1nccc2c(C)c3[nH]c4ccc(OCc5ccccc5)cc4c3c(C)c12 | – | – | – | –
